Measurements taken from ChEMBL document CHEMBL1255457, “Determination of an inoculum effect with various cephalosporins among clinical isolates of methicillin-susceptible Staphylococcus aureus” (2010).
Converted amounts (≈) assume the structure as drawn.

Tested on: Staphylococcus aureus
Assay: Antibacterial activity against methicillin-susceptible beta-lactamase positive Staphylococcus aureus using 5x10^5 CFU/ml standard inoculum after 24 hrs by broth microdilution method
Format: functional
Procedure, shortened: (§1)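 Clinical MSSA isolates previously typed by Bla (25 type A, 15 type B, 45 type C, 13 blaZ-negative), with TX0117, ATCC 29213 and ATCC 25923 as controls. Broth microdilution per CLSI, read at 24 h. Standard (~5 × 10^5 CFU/ml) or high (~5 × 10^7 CFU/ml) inoculum set by OD, CFU/ml checked at random. MIC90 and geometric mean MIC per group, compared by Mann-Whitney test.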

| SMILES | MIC [µg/mL] | MIC90 [µg/mL] |
| --- | --- | --- |
| CCOc1ccc2ccccc2c1C(=O)N[C@@H]1C(=O)N2[C@@H]1SC(C)(C)[C@@H]2C(=O)O [NAFCILLIN] | 0.4 (≈ 0.965 µM) | 0.5 (≈ 1.21 µM) |
| Nc1nc(/C(=N/O)C(=O)N[C@@H]2C(=O)N3C(C(=O)O)=C(/C=C4\CCN([C@@H]5CCNC5)C4=O)CS[C@H]23)ns1 [CEFTOBIPROLE] | 0.4 (≈ 0.748 µM) | 0.5 (≈ 0.935 µM) |
| CC(=O)OCC1=C(C(=O)O)N2C(=O)[C@@H](NC(=O)Cc3cccs3)[C@H]2SC1 [CEPHALOTHIN] | 0.5 (≈ 1.26 µM) | 1 (≈ 2.52 µM) |
| CO/N=C(\C(=O)N[C@@H]1C(=O)N2C(C(=O)O)=C(CSc3nc(=O)c(O)nn3C)CS[C@H]12)c1csc(N)n1 [CEFTRIAXONE] | 2.9 (≈ 5.23 µM) | 4 (≈ 7.21 µM) |
| CC1=C(C(=O)O)N2C(=O)[C@@H](NC(=O)[C@H](N)c3ccccc3)[C@H]2SC1 [CEPHALEXIN ANHYDROUS] | 3.9 (≈ 11.2 µM) | 4 (≈ 11.5 µM) |

Tested on: Staphylococcus aureus
Assay: Antibacterial activity against methicillin-susceptible beta-lactamase negative Staphylococcus aureus using 5x10^5 CFU/ml standard inoculum after 24 hrs by broth microdilution method
Format: functional
Procedure, shortened: as §1

| SMILES | MIC [µg/mL] | MIC90 [µg/mL] |
| --- | --- | --- |
| CCOc1ccc2ccccc2c1C(=O)N[C@@H]1C(=O)N2[C@@H]1SC(C)(C)[C@@H]2C(=O)O [NAFCILLIN] | 0.4 (≈ 0.965 µM) | 0.5 (≈ 1.21 µM) |
| Nc1nc(/C(=N/O)C(=O)N[C@@H]2C(=O)N3C(C(=O)O)=C(/C=C4\CCN([C@@H]5CCNC5)C4=O)CS[C@H]23)ns1 [CEFTOBIPROLE] | 0.3 (≈ 0.561 µM) | 0.5 (≈ 0.935 µM) |
| CC(=O)OCC1=C(C(=O)O)N2C(=O)[C@@H](NC(=O)Cc3cccs3)[C@H]2SC1 [CEPHALOTHIN] | 0.3 (≈ 0.757 µM) | 0.5 (≈ 1.26 µM) |
| CO/N=C(\C(=O)N[C@@H]1C(=O)N2C(C(=O)O)=C(CSc3nc(=O)c(O)nn3C)CS[C@H]12)c1csc(N)n1 [CEFTRIAXONE] | 3.1 (≈ 5.59 µM) | 4 (≈ 7.21 µM) |
| CC1=C(C(=O)O)N2C(=O)[C@@H](NC(=O)[C@H](N)c3ccccc3)[C@H]2SC1 [CEPHALEXIN ANHYDROUS] | 2.5 (≈ 7.2 µM) | 4 (≈ 11.5 µM) |

Tested on: Staphylococcus aureus
Assay: Antibacterial activity against methicillin-susceptible beta-lactamase positive Staphylococcus aureus using 5x10^7 CFU/ml high inoculum after 24 hrs by broth microdilution method
Format: functional
Procedure, shortened: as §1

| MIC [µg/mL] | MIC90 [µg/mL] | SMILES |
| --- | --- | --- |
| 3.4 (≈ 6.13 µM) | 4 (≈ 7.21 µM) | CO/N=C(\C(=O)N[C@@H]1C(=O)N2C(C(=O)O)=C(CSc3nc(=O)c(O)nn3C)CS[C@H]12)c1csc(N)n1 [CEFTRIAXONE] |
| 1 (≈ 2.36 µM) | 1 (≈ 2.36 µM) | CO/N=C(\C(=O)N[C@@H]1C(=O)N2C(C(=O)O)=C(COC(N)=O)CS[C@H]12)c1ccco1 [CEFUROXIME] |

Second part, the compound before the results:

| SMILES | MIC [µg/mL] | MIC90 [µg/mL] |
| --- | --- | --- |
| CCOc1ccc2ccccc2c1C(=O)N[C@@H]1C(=O)N2[C@@H]1SC(C)(C)[C@@H]2C(=O)O [NAFCILLIN] | 0.7 (≈ 1.69 µM) | 1 (≈ 2.41 µM) |
| Nc1nc(/C(=N/O)C(=O)N[C@@H]2C(=O)N3C(C(=O)O)=C(/C=C4\CCN([C@@H]5CCNC5)C4=O)CS[C@H]23)ns1 [CEFTOBIPROLE] | 0.7 (≈ 1.31 µM) | 1 (≈ 1.87 µM) |
| CC(=O)OCC1=C(C(=O)O)N2C(=O)[C@@H](NC(=O)Cc3cccs3)[C@H]2SC1 [CEPHALOTHIN] | 1.9 (≈ 4.79 µM) | 8 (≈ 20.2 µM) |
| CC1=C(C(=O)O)N2C(=O)[C@@H](NC(=O)[C@H](N)c3ccccc3)[C@H]2SC1 [CEPHALEXIN ANHYDROUS] | 10.7 (≈ 30.8 µM) | 32 (≈ 92.1 µM) |

Tested on: Staphylococcus aureus
Assay: Antibacterial activity against methicillin-susceptible beta-lactamase negative Staphylococcus aureus using 5x10^7 CFU/ml high inoculum after 24 hrs by broth microdilution method
Format: functional
Procedure, shortened: as §1

| MIC [µg/mL] | MIC90 [µg/mL] | SMILES |
| --- | --- | --- |
| 3.1 (≈ 5.59 µM) | 4 (≈ 7.21 µM) | CO/N=C(\C(=O)N[C@@H]1C(=O)N2C(C(=O)O)=C(CSc3nc(=O)c(O)nn3C)CS[C@H]12)c1csc(N)n1 [CEFTRIAXONE] |
| 1 (≈ 2.36 µM) | 1 (≈ 2.36 µM) | CO/N=C(\C(=O)N[C@@H]1C(=O)N2C(C(=O)O)=C(COC(N)=O)CS[C@H]12)c1ccco1 [CEFUROXIME] |

Continued, compound first:

| SMILES | MIC [µg/mL] | MIC90 [µg/mL] |
| --- | --- | --- |
| CCOc1ccc2ccccc2c1C(=O)N[C@@H]1C(=O)N2[C@@H]1SC(C)(C)[C@@H]2C(=O)O [NAFCILLIN] | 0.7 (≈ 1.69 µM) | 1 (≈ 2.41 µM) |
| Nc1nc(/C(=N/O)C(=O)N[C@@H]2C(=O)N3C(C(=O)O)=C(/C=C4\CCN([C@@H]5CCNC5)C4=O)CS[C@H]23)ns1 [CEFTOBIPROLE] | 0.3 (≈ 0.561 µM) | 0.5 (≈ 0.935 µM) |
| CC(=O)OCC1=C(C(=O)O)N2C(=O)[C@@H](NC(=O)Cc3cccs3)[C@H]2SC1 [CEPHALOTHIN] | 0.3 (≈ 0.757 µM) | 0.5 (≈ 1.26 µM) |
| CC1=C(C(=O)O)N2C(=O)[C@@H](NC(=O)[C@H](N)c3ccccc3)[C@H]2SC1 [CEPHALEXIN ANHYDROUS] | 3.1 (≈ 8.92 µM) | 4 (≈ 11.5 µM) |

Tested on: Staphylococcus aureus
Assay: Antibacterial activity against methicillin-susceptible Bla-producing Staphylococcus aureus type A using 5x10^5 CFU/ml standard inoculum after 24 hrs by broth microdilution method
Format: functional
Procedure, shortened: as §1

| SMILES | MIC [µg/mL] | MIC90 [µg/mL] |
| --- | --- | --- |
| Nc1nc(/C(=N/O)C(=O)N[C@@H]2C(=O)N3C(C(=O)O)=C(/C=C4\CCN([C@@H]5CCNC5)C4=O)CS[C@H]23)ns1 [CEFTOBIPROLE] | 0.4 (≈ 0.748 µM) | 0.5 (≈ 0.935 µM) |
| CC(=O)OCC1=C(C(=O)O)N2C(=O)[C@@H](NC(=O)Cc3cccs3)[C@H]2SC1 [CEPHALOTHIN] | 0.4 (≈ 1.01 µM) | 0.5 (≈ 1.26 µM) |
| CC1=C(C(=O)O)N2C(=O)[C@@H](NC(=O)[C@H](N)c3ccccc3)[C@H]2SC1 [CEPHALEXIN ANHYDROUS] | 4.6 (≈ 13.2 µM) | 8 (≈ 23 µM) |

Tested on: Staphylococcus aureus
Assay: Antibacterial activity against methicillin-susceptible Bla-producing Staphylococcus aureus type B using 5x10^5 CFU/ml standard inoculum after 24 hrs by broth microdilution method
Format: functional
Procedure, shortened: as §1

| SMILES | MIC [µg/mL] | MIC90 [µg/mL] |
| --- | --- | --- |
| Nc1nc(/C(=N/O)C(=O)N[C@@H]2C(=O)N3C(C(=O)O)=C(/C=C4\CCN([C@@H]5CCNC5)C4=O)CS[C@H]23)ns1 [CEFTOBIPROLE] | 0.5 (≈ 0.935 µM) | 0.5 (≈ 0.935 µM) |
| CC(=O)OCC1=C(C(=O)O)N2C(=O)[C@@H](NC(=O)Cc3cccs3)[C@H]2SC1 [CEPHALOTHIN] | 0.5 (≈ 1.26 µM) | 1 (≈ 2.52 µM) |
| CC1=C(C(=O)O)N2C(=O)[C@@H](NC(=O)[C@H](N)c3ccccc3)[C@H]2SC1 [CEPHALEXIN ANHYDROUS] | 3.3 (≈ 9.5 µM) | 4 (≈ 11.5 µM) |

Tested on: Staphylococcus aureus
Assay: Antibacterial activity against methicillin-susceptible Bla-producing Staphylococcus aureus type C using 5x10^5 CFU/ml standard inoculum after 24 hrs by broth microdilution method
Format: functional
Procedure, shortened: as §1

| SMILES | MIC [µg/mL] | MIC90 [µg/mL] |
| --- | --- | --- |
| Nc1nc(/C(=N/O)C(=O)N[C@@H]2C(=O)N3C(C(=O)O)=C(/C=C4\CCN([C@@H]5CCNC5)C4=O)CS[C@H]23)ns1 [CEFTOBIPROLE] | 0.5 (≈ 0.935 µM) | 0.5 (≈ 0.935 µM) |
| CC(=O)OCC1=C(C(=O)O)N2C(=O)[C@@H](NC(=O)Cc3cccs3)[C@H]2SC1 [CEPHALOTHIN] | 0.6 (≈ 1.51 µM) | 1 (≈ 2.52 µM) |
| CC1=C(C(=O)O)N2C(=O)[C@@H](NC(=O)[C@H](N)c3ccccc3)[C@H]2SC1 [CEPHALEXIN ANHYDROUS] | 3.8 (≈ 10.9 µM) | 4 (≈ 11.5 µM) |

Tested on: Staphylococcus aureus
Assay: Antibacterial activity against methicillin-susceptible Bla-producing Staphylococcus aureus type B using 5x10^7 CFU/ml high inoculum after 24 hrs by broth microdilution method
Format: functional
Procedure, shortened: as §1

| SMILES | MIC [µg/mL] | MIC90 [µg/mL] |
| --- | --- | --- |
| Nc1nc(/C(=N/O)C(=O)N[C@@H]2C(=O)N3C(C(=O)O)=C(/C=C4\CCN([C@@H]5CCNC5)C4=O)CS[C@H]23)ns1 [CEFTOBIPROLE] | 0.7 (≈ 1.31 µM) | 2 (≈ 3.74 µM) |
| CC(=O)OCC1=C(C(=O)O)N2C(=O)[C@@H](NC(=O)Cc3cccs3)[C@H]2SC1 [CEPHALOTHIN] | 1.3 (≈ 3.28 µM) | 4 (≈ 10.1 µM) |
| CC1=C(C(=O)O)N2C(=O)[C@@H](NC(=O)[C@H](N)c3ccccc3)[C@H]2SC1 [CEPHALEXIN ANHYDROUS] | 14.7 (≈ 42.3 µM) | 64 (≈ 184 µM) |

Tested on: Staphylococcus aureus
Assay: Antibacterial activity against methicillin-susceptible Bla-producing Staphylococcus aureus type C using 5x10^7 CFU/ml high inoculum after 24 hrs by broth microdilution method
Format: functional
Procedure, shortened: as §1

| SMILES | MIC [µg/mL] | MIC90 [µg/mL] |
| --- | --- | --- |
| Nc1nc(/C(=N/O)C(=O)N[C@@H]2C(=O)N3C(C(=O)O)=C(/C=C4\CCN([C@@H]5CCNC5)C4=O)CS[C@H]23)ns1 [CEFTOBIPROLE] | 0.7 (≈ 1.31 µM) | 1 (≈ 1.87 µM) |
| CC(=O)OCC1=C(C(=O)O)N2C(=O)[C@@H](NC(=O)Cc3cccs3)[C@H]2SC1 [CEPHALOTHIN] | 3 (≈ 7.57 µM) | 8 (≈ 20.2 µM) |
| CC1=C(C(=O)O)N2C(=O)[C@@H](NC(=O)[C@H](N)c3ccccc3)[C@H]2SC1 [CEPHALEXIN ANHYDROUS] | 6.6 (≈ 19 µM) | 16 (≈ 46.1 µM) |

Tested on: Staphylococcus aureus
Assay: Antibacterial activity against methicillin-susceptible Bla-producing Staphylococcus aureus type A using 5x10^7 CFU/ml high inoculum after 24 hrs by broth microdilution method
Format: functional
Procedure, shortened: as §1

| SMILES | MIC [µg/mL] | MIC90 [µg/mL] |
| --- | --- | --- |
| Nc1nc(/C(=N/O)C(=O)N[C@@H]2C(=O)N3C(C(=O)O)=C(/C=C4\CCN([C@@H]5CCNC5)C4=O)CS[C@H]23)ns1 [CEFTOBIPROLE] | 0.7 (≈ 1.31 µM) | 1 (≈ 1.87 µM) |
| CC(=O)OCC1=C(C(=O)O)N2C(=O)[C@@H](NC(=O)Cc3cccs3)[C@H]2SC1 [CEPHALOTHIN] | 2 (≈ 5.04 µM) | 8 (≈ 20.2 µM) |
| CC1=C(C(=O)O)N2C(=O)[C@@H](NC(=O)[C@H](N)c3ccccc3)[C@H]2SC1 [CEPHALEXIN ANHYDROUS] | 10.6 (≈ 30.5 µM) | 32 (≈ 92.1 µM) |
